Test results published in ChEMBL document CHEMBL1275561, “In vitro activities of doripenem, a new broad-spectrum carbapenem, against recently collected clinical anaerobic isolates, with emphasis on the Bacteroides fragilis group” (2008).
In brackets after ≈: the same amount, converted by molar mass.

Columns and labels:
Assay type in all cases: functional
Finegoldia magna [1] = experiment: Antimicrobial activity against Finegoldia magna by agar dilution method
Outline: (§1)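 Gram-positive anaerobes were tested by CLSI agar dilution on brucella agar enriched with 5% lysed defibrinated sheep blood and 1 μg/ml vitamin K1. Inoculum was log-phase growth at 0.5 McFarland, about 10^5 CFU/spot by replicator. Incubation was anaerobic, 37°C, 48 h. MIC was the lowest concentration with a marked growth change versus the drug-free plate. Eubacterium lentum ATCC 43055 was the control, and tests were repeated if it fell outside the CLSI range.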

Clostridium subterminale = experiment: Antimicrobial activity against Clostridium subterminale by agar dilution method
[2] = test system: Peptoniphilus asaccharolyticus; experiment: Antimicrobial activity against Peptoniphilus asaccharolyticus by agar dilution method; outline: as §1
[Clostridium] innocuum [3] = Antimicrobial activity against Clostridium innocuum by agar dilution method
Anaerococcus prevotii = experiment: Antimicrobial activity against Anaerococcus prevotii by agar dilution method; outline: as §1
[Clostridium] innocuum [4] = Antimicrobial activity against Clostridium innocuum assessed as resistant isolates by agar dilution method; settings: pooled result: one value given for 4 cell lines, strains, targets or settings
[5] = test system: Clostridium paraputrificum; experiment: Antimicrobial activity against Clostridium paraputrificum by agar dilution method
Finegoldia magna [6] = experiment: Antimicrobial activity against Finegoldia magna assessed as resistant isolates by agar dilution method
Outline: (§2)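 Agar dilution following CLSI on brucella agar with 5% lysed defibrinated sheep blood and 1 μg/ml vitamin K1, plates made on test day. Log-phase cells at 0.5 McFarland, about 10^5 CFU/spot by Steers replicator, 48 h anaerobic at 37°C. MIC read as the lowest concentration causing a marked growth change versus control. Resistance counted by CLSI anaerobe breakpoints. Eubacterium lentum ATCC 43055 served as control.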

Propionibacterium [7] = experiment: Antimicrobial activity against Propionibacterium sp. assessed as resistant isolates by agar dilution method; outline: as §2
Clostridioides difficile = experiment: Antimicrobial activity against Clostridium difficile by agar dilution method
Cutibacterium acnes [8] = experiment: Antimicrobial activity against Propionibacterium acnes by agar dilution method
Outline: (§3)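 Log-phase isolates were adjusted to 0.5 McFarland, and about 10^5 CFU/spot was delivered by Steers replicator. Plates were incubated anaerobically at 37°C for 48 h. MIC was the lowest concentration giving a marked growth change versus the control plate. Eubacterium lentum ATCC 43055 was the QC strain, with repeats when out of range.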

Cutibacterium acnes [9] = experiment: Antimicrobial activity against Propionibacterium acnes assessed as resistant isolates by agar dilution method; outline: as §2
Clostridium perfringens = experiment: Antimicrobial activity against Clostridium perfringens by agar dilution method
Peptostreptococcus sp. = experiment: Antimicrobial activity against Peptostreptococcus sp. by agar dilution method; outline: as §3
Clostridium tertium = experiment: Antimicrobial activity against Clostridium tertium by agar dilution method
[10] = test system: Peptoniphilus asaccharolyticus; experiment: Antimicrobial activity against Peptoniphilus asaccharolyticus assessed as resistant isolates by agar dilution method; settings: pooled result: one value given for 4 cell lines, strains, targets or settings; outline: as §2
Parvimonas micra = experiment: Antimicrobial activity against Micromonas micros by agar dilution method; outline: as §1
Propionibacterium [11] = experiment: Antimicrobial activity against Propionibacterium sp. by agar dilution method; outline: as §3
Bacteroides fragilis [12] = experiment: Antimicrobial activity against Bacteroides fragilis by agar dilution method
Outline: (§4)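 CLSI agar dilution on enriched brucella agar (5% lysed defibrinated sheep blood, 1 μg/ml vitamin K1), with drug plates made on the test day. Log-phase cells were adjusted to 0.5 McFarland, and about 10^5 CFU/spot was delivered by Steers replicator. Plates were incubated anaerobically at 37°C for 48 h. MIC was the lowest concentration giving a marked growth change versus the control plate. Controls were B. fragilis ATCC 25285 and B. thetaiotaomicron ATCC 29741.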

Bacteroides eggerthii [13] = experiment: Antimicrobial activity against Bacteroides eggerthii by agar dilution method; outline: as §4
Bacteroides uniformis [14] = experiment: Antimicrobial activity against Bacteroides uniformis by agar dilution method; outline: as §4
[15] = test system: Parabacteroides distasonis; experiment: Antimicrobial activity against Bacteroides distasonis assessed as resistant isolates by agar dilution method
Outline: (§5)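 CLSI agar dilution on enriched brucella agar (5% lysed defibrinated sheep blood, 1 μg/ml vitamin K1), plates made on test day. Log-phase inocula adjusted to 0.5 McFarland; about 10^5 CFU/spot by Steers replicator. Incubated anaerobically at 37°C for 48 h. MIC was the lowest concentration giving a marked change in growth versus the drug-free control plate. Resistance rates used CLSI anaerobe breakpoints. Controls were B. fragilis ATCC 25285 and B. thetaiotaomicron ATCC 29741.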

Bacteroides uniformis [16] = experiment: Antimicrobial activity against Bacteroides uniformis assessed as resistant isolates by agar dilution method; outline: as §5
Parabacteroides merdae [17] = experiment: Antimicrobial activity against Bacteroides merdae assessed as resistant isolates by agar dilution method; outline: as §5
Parabacteroides merdae [18] = experiment: Antimicrobial activity against Bacteroides merdae by agar dilution method; outline: as §4
[19] = test system: Bacteroides thetaiotaomicron; experiment: Antimicrobial activity against Bacteroides thetaiotaomicron assessed as resistant isolates by agar dilution method; outline: as §5
Bacteroides nordii [20] = experiment: Antimicrobial activity against Bacteroides nordii assessed as resistant isolates by agar dilution method; outline: as §5
Bacteroides eggerthii [21] = experiment: Antimicrobial activity against Bacteroides eggerthii assessed as resistant isolates by agar dilution method; outline: as §5
Bacteroides nordii [22] = experiment: Antimicrobial activity against Bacteroides nordii by agar dilution method; outline: as §4
Bacteroides caccae [23] = experiment: Antimicrobial activity against Bacteroides caccae assessed as resistant isolates by agar dilution method; outline: as §5
Bacteroides ovatus [24] = experiment: Antimicrobial activity against Bacteroides ovatus assessed as resistant isolates by agar dilution method; outline: as §5
Phocaeicola vulgatus [25] = experiment: Antimicrobial activity against Bacteroides vulgatus by agar dilution method; outline: as §4
[26] = test system: Bacteroides thetaiotaomicron; experiment: Antimicrobial activity against Bacteroides thetaiotaomicron by agar dilution method; outline: as §4
Phocaeicola vulgatus [27] = experiment: Antimicrobial activity against Bacteroides vulgatus assessed as resistant isolates by agar dilution method; outline: as §5
Bacteroides fragilis [28] = experiment: Antimicrobial activity against Bacteroides fragilis assessed as resistant isolates by agar dilution method; outline: as §5
Bacteroides caccae [29] = experiment: Antimicrobial activity against Bacteroides caccae by agar dilution method; outline: as §4
Bacteroides ovatus [30] = experiment: Antimicrobial activity against Bacteroides ovatus by agar dilution method; outline: as §4
[31] = test system: Parabacteroides distasonis; experiment: Antimicrobial activity against Bacteroides distasonis by agar dilution method; outline: as §4

CN[C@H](CC(C)C)C(=O)N[C@H]1C(=O)N[C@@H](CC(N)=O)C(=O)N[C@H]2C(=O)N[C@H]3C(=O)N[C@H](C(=O)N[C@H](C(=O)O)c4cc(O)cc(O)c4-c4cc3ccc4O)[C@H](O)c3ccc(c(Cl)c3)Oc3cc2cc(c3O[C@@H]2O[C@H](CO)[C@@H](O)[C@H](O)[C@H]2O[C@H]2C[C@](C)(N)[C@H](O)[C@H](C)O2)Oc2ccc(cc2Cl)[C@H]1O [VANCOMYCIN]
MIC50 (Finegoldia magna [1]): 1 µg/mL (≈ 0.69 µM)
MIC90 (Finegoldia magna [1]): 1 µg/mL (≈ 0.69 µM)
MIC50 (Clostridium subterminale): 8 µg/mL (≈ 5.52 µM)
MIC90 (Clostridium subterminale): 16 µg/mL (≈ 11 µM)
MIC50 [2]: 1 µg/mL (≈ 0.69 µM)
MIC90 [2]: 2 µg/mL (≈ 1.38 µM)
MIC50 ([Clostridium] innocuum [3]): 8 µg/mL (≈ 5.52 µM)
MIC90 ([Clostridium] innocuum [3]): 16 µg/mL (≈ 11 µM)
MIC50 (Anaerococcus prevotii): 1 µg/mL (≈ 0.69 µM)
MIC90 (Anaerococcus prevotii): 2 µg/mL (≈ 1.38 µM)
Activity ([Clostridium] innocuum [4]): 0%
MIC50 [5]: 8 µg/mL (≈ 5.52 µM)
MIC90 [5]: 16 µg/mL (≈ 11 µM)
Activity (Finegoldia magna [6]): 0%
Activity (Propionibacterium [7]): 0%
MIC (Clostridioides difficile): 1 µg/mL (≈ 0.69 µM)
MIC (Cutibacterium acnes [8]): 1 µg/mL (≈ 0.69 µM)
MIC50 (Cutibacterium acnes [8]): 1 µg/mL (≈ 0.69 µM)
MIC90 (Cutibacterium acnes [8]): 1 µg/mL (≈ 0.69 µM)
Activity (Cutibacterium acnes [9]): 0%
MIC (Clostridium perfringens): 1 µg/mL (≈ 0.69 µM)
MIC50 (Clostridium perfringens): 1 µg/mL (≈ 0.69 µM)
MIC90 (Clostridium perfringens): 2 µg/mL (≈ 1.38 µM)
MIC50 (Peptostreptococcus sp.): 1 µg/mL (≈ 0.69 µM)
MIC90 (Peptostreptococcus sp.): 2 µg/mL (≈ 1.38 µM)
MIC50 (Clostridium tertium): 8 µg/mL (≈ 5.52 µM)
MIC90 (Clostridium tertium): 16 µg/mL (≈ 11 µM)
Activity [10]: 2.4%
MIC50 (Parvimonas micra): 1 µg/mL (≈ 0.69 µM)
MIC90 (Parvimonas micra): 2 µg/mL (≈ 1.38 µM)
MIC (Propionibacterium [11]): 1 µg/mL (≈ 0.69 µM)
MIC50 (Propionibacterium [11]): 1 µg/mL (≈ 0.69 µM)
MIC90 (Propionibacterium [11]): 1 µg/mL (≈ 0.69 µM)

Cc1ncc([N+](=O)[O-])n1CCO [METRONIDAZOLE]
MIC (Finegoldia magna [1]): 0.5 µg/mL (≈ 2.92 µM)
MIC50 (Finegoldia magna [1]): 0.5 µg/mL (≈ 2.92 µM)
MIC90 (Finegoldia magna [1]): 0.5 µg/mL (≈ 2.92 µM)
MIC50 (Clostridium subterminale): 2 µg/mL (≈ 11.7 µM)
MIC90 (Clostridium subterminale): 2 µg/mL (≈ 11.7 µM)
MIC50 [2]: 1 µg/mL (≈ 5.84 µM)
MIC90 [2]: 32 µg/mL (≈ 187 µM)
MIC50 ([Clostridium] innocuum [3]): 2 µg/mL (≈ 11.7 µM)
MIC90 ([Clostridium] innocuum [3]): 2 µg/mL (≈ 11.7 µM)
MIC50 (Anaerococcus prevotii): 1 µg/mL (≈ 5.84 µM)
MIC90 (Anaerococcus prevotii): 32 µg/mL (≈ 187 µM)
Activity ([Clostridium] innocuum [4]): 5.6%
MIC50 [5]: 2 µg/mL (≈ 11.7 µM)
MIC90 [5]: 2 µg/mL (≈ 11.7 µM)
Activity (Finegoldia magna [6]): 0%
Activity (Propionibacterium [7]): 92.3%
MIC (Clostridioides difficile): 0.5 µg/mL (≈ 2.92 µM)
MIC50 (Cutibacterium acnes [8]): 32 µg/mL (≈ 187 µM)
MIC90 (Cutibacterium acnes [8]): 32 µg/mL (≈ 187 µM)
Activity (Cutibacterium acnes [9]): 94.4%
MIC50 (Clostridium perfringens): 2 µg/mL (≈ 11.7 µM)
MIC90 (Clostridium perfringens): 4 µg/mL (≈ 23.4 µM)
MIC50 (Peptostreptococcus sp.): 1 µg/mL (≈ 5.84 µM)
MIC90 (Peptostreptococcus sp.): 32 µg/mL (≈ 187 µM)
MIC50 (Clostridium tertium): 2 µg/mL (≈ 11.7 µM)
MIC90 (Clostridium tertium): 2 µg/mL (≈ 11.7 µM)
Activity [10]: 34.1%
MIC50 (Parvimonas micra): 1 µg/mL (≈ 5.84 µM)
MIC90 (Parvimonas micra): 32 µg/mL (≈ 187 µM)
MIC50 (Propionibacterium [11]): 32 µg/mL (≈ 187 µM)
MIC90 (Propionibacterium [11]): 32 µg/mL (≈ 187 µM)

COc1c(N2C[C@@H]3CCCN[C@@H]3C2)c(F)cc2c(=O)c(C(=O)O)cn(C3CC3)c12 [MOXIFLOXACIN]
MIC50 (Bacteroides fragilis [12]): 1 µg/mL (≈ 2.49 µM)
MIC90 (Bacteroides fragilis [12]): 8 µg/mL (≈ 19.9 µM)
MIC50 (Bacteroides eggerthii [13]): 2 µg/mL (≈ 4.98 µM)
MIC90 (Bacteroides eggerthii [13]): 16 µg/mL (≈ 39.9 µM)
MIC50 (Bacteroides uniformis [14]): 4 µg/mL (≈ 9.96 µM)
MIC90 (Bacteroides uniformis [14]): 64 µg/mL (≈ 159 µM)
MIC50 (Anaerococcus prevotii): 0.5 µg/mL (≈ 1.25 µM)
MIC90 (Anaerococcus prevotii): 16 µg/mL (≈ 39.9 µM)
Activity [15]: 53.3%
Activity (Bacteroides uniformis [16]): 14.3%
Activity (Parabacteroides merdae [17]): 40%
MIC50 (Parabacteroides merdae [18]): 2 µg/mL (≈ 4.98 µM)
MIC90 (Parabacteroides merdae [18]): 16 µg/mL (≈ 39.9 µM)
Activity [19]: 30.8%
Activity (Bacteroides nordii [20]): 40%
Activity (Bacteroides eggerthii [21]): 40%
MIC50 (Bacteroides nordii [22]): 2 µg/mL (≈ 4.98 µM)
MIC90 (Bacteroides nordii [22]): 16 µg/mL (≈ 39.9 µM)
Activity (Finegoldia magna [6]): 40%
Activity (Bacteroides caccae [23]): 50%
Activity (Propionibacterium [7]): 0%
MIC50 (Cutibacterium acnes [8]): 0.25 µg/mL (≈ 0.623 µM)
MIC90 (Cutibacterium acnes [8]): 0.5 µg/mL (≈ 1.25 µM)
Activity (Bacteroides ovatus [24]): 40%
Activity (Cutibacterium acnes [9]): 0%
MIC50 (Phocaeicola vulgatus [25]): 8 µg/mL (≈ 19.9 µM)
MIC90 (Phocaeicola vulgatus [25]): 64 µg/mL (≈ 159 µM)
MIC50 [26]: 4 µg/mL (≈ 9.96 µM)
MIC90 [26]: 32 µg/mL (≈ 79.7 µM)
MIC50 (Peptostreptococcus sp.): 0.5 µg/mL (≈ 1.25 µM)
MIC90 (Peptostreptococcus sp.): 16 µg/mL (≈ 39.9 µM)
Activity [10]: 14.8%
Activity (Phocaeicola vulgatus [27]): 48.4%
Activity (Bacteroides fragilis [28]): 29.3%
MIC50 (Bacteroides caccae [29]): 4 µg/mL (≈ 9.96 µM)
MIC90 (Bacteroides caccae [29]): 16 µg/mL (≈ 39.9 µM)
MIC50 (Bacteroides ovatus [30]): 2 µg/mL (≈ 4.98 µM)
MIC90 (Bacteroides ovatus [30]): 32 µg/mL (≈ 79.7 µM)
MIC (Propionibacterium [11]): 0.25 µg/mL (≈ 0.623 µM)
MIC50 (Propionibacterium [11]): 0.25 µg/mL (≈ 0.623 µM)
MIC90 (Propionibacterium [11]): 0.5 µg/mL (≈ 1.25 µM)
MIC50 [31]: 8 µg/mL (≈ 19.9 µM)
MIC90 [31]: 16 µg/mL (≈ 39.9 µM)
